Laboratory results taken from ChEMBL document CHEMBL5303300, “EUbOPEN Chemogenomics Library - Multiplex” (2023).
Several values for one entry are separate records, joined by “and”; a condition that tells them apart may be missing. Equal values may be shown once.

Key:
HEK-293T = test: Multiplex assay against HEK293T; format: toxicity, cell-based; conditions: human, number of replicates 2
Method in brief: (§1)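 Live cells carried four stains from seeding: Hoechst33342, BioTracker Green Microtubule Cytoskeleton Dye, MitoTracker Red and Annexin V Alexa Fluor 680. They were imaged on a CQ1 microscope at 37°C and 5% CO2 after compound addition. Using CellPathfinder machine-learning gating, cells were split into Hoechst high-intensity objects or normal cells, normal cells into healthy, pyknosed or fragmented nuclei, and pyknosed cells into mitotic or apoptotic; tubulin, mitochondrial-mass and membrane-permeability phenotypes are per cents of healthy-nucleus cells.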

U2OS = test: Multiplex assay against U2OS; format: toxicity, cell-based; conditions: human, number of replicates 2; method in brief: as §1
[1] = 24 h, 1 µM, compound concentration 1 uM
[2] = 24 h, 10 µM, compound concentration 10 uM
[3] = 48 h, 1 µM, compound concentration 1 uM
[4] = 48 h, 10 µM, compound concentration 10 uM
[5] = 12 h, 1 µM, compound concentration 1 uM
[6] = 12 h, 10 µM, compound concentration 10 uM

## Fc1cccc(-n2cnc3c(NCc4nc5ccc(F)c(F)c5[nH]4)nc(N4CCOCC4)nc32)c1
HEK-293T; [1]
  Population Mitochondria Different-Phenotype (%): 75% and 72%
  Population Mitotic Cells (%): 34% and 22%
  Population Normal (%): 77% and 75%
  Population Pyknosed Nuclei (%): 12% and 35%
  Population Tubulin-Different-Phenotype (%): 88% and 80%
  Total Cell Count: 263 and 293
HEK-293T; [2]
  Population Apoptotic (%): 82% and 62%
  Population Fragmented Nuclei (%): 3% and 2%
  Population Healthy Nuclei (%): 85% and 88%
  Population Hoechst High Intensity Objects (%): 13% and 15%
  Population Membrane Permeable-Phenotype (%): 1% and 2%
  Population Mitochondria Different-Phenotype (%): 83% and 82%
  Population Mitotic Cells (%): 17% and 37%
  Population Normal (%): 86% and 84%
  Population Pyknosed Nuclei (%): 10% and 8%
  Population Tubulin-Different-Phenotype (%): 93% and 94%
  Total Cell Count: 366 and 334
HEK-293T; [3]
  Population Apoptotic (%): 69% and 80%
  Population Fragmented Nuclei (%): 5% and 7%
  Population Healthy Nuclei (%): 82% and 60%
  Population Hoechst High Intensity Objects (%): 23% and 24%
  Population Membrane Permeable-Phenotype (%): 1% and 3%
  Population Mitochondria Different-Phenotype (%): 84% and 70%
  Population Mitotic Cells (%): 30% and 19%
  Population Normal (%): 76% and 75%
  Population Pyknosed Nuclei (%): 11% and 32%
  Population Tubulin-Different-Phenotype (%): 88% and 73%
  Total Cell Count: 251 and 297
HEK-293T; [4]
  Population Apoptotic (%): 89% and 85%
  Population Fragmented Nuclei (%): 4% and 5%
  Population Healthy Nuclei (%): 85% and 83%
  Population Hoechst High Intensity Objects (%): 13% and 16%
  Population Membrane Permeable-Phenotype (%): 1% and 0%
  Population Mitochondria Different-Phenotype (%): 92%
  Population Mitotic Cells (%): 10% and 14%
  Population Normal (%): 86% and 83%
  Population Pyknosed Nuclei (%): 10%
  Population Tubulin-Different-Phenotype (%): 96% and 94%
  Total Cell Count: 333 and 303
U2OS; [5]
  Population Fragmented Nuclei (%): 13%
  Population Healthy Nuclei (%): 59% and 53%
  Population Hoechst High Intensity Objects (%): 0%
  Population Membrane Permeable-Phenotype (%): 2% and 5%
  Population Mitochondria Different-Phenotype (%): 5% and 0%
  Population Normal (%): 99% and 100%
  Population Pyknosed Nuclei (%): 27% and 32%
  Population Tubulin-Different-Phenotype (%): 68% and 31%
U2OS; [6]
  Population Apoptotic (%): 86% and 90%
  Population Hoechst High Intensity Objects (%): 0%
  Population Membrane Permeable-Phenotype (%): 33% and 45%
  Population Mitochondria Different-Phenotype (%): 33% and 52%
  Population Mitotic Cells (%): 13% and 9%
  Population Normal (%): 100% and 99%
  Population Pyknosed Nuclei (%): 41% and 57%
  Population Tubulin-Different-Phenotype (%): 100% and 78%
U2OS; [1]
  Population Apoptotic (%): 63% and 97%
  Population Fragmented Nuclei (%): 8% and 19%
  Population Healthy Nuclei (%): 14% and 15%
  Population Hoechst High Intensity Objects (%): 5% and 3%
  Population Membrane Permeable-Phenotype (%): 12% and 28%
  Population Mitochondria Different-Phenotype (%): 12% and 23%
  Population Normal (%): 95% and 96%
  Population Pyknosed Nuclei (%): 77% and 64%
  Population Tubulin-Different-Phenotype (%): 37% and 73%
U2OS; [2]
  Population Apoptotic (%): 90% and 94%
  Population Hoechst High Intensity Objects (%): 0% and 1%
  Population Mitochondria Different-Phenotype (%): 100% and 69%
  Population Mitotic Cells (%): 9% and 5%
  Population Normal (%): 100% and 98%
  Population Pyknosed Nuclei (%): 55% and 76%
  Population Tubulin-Different-Phenotype (%): 100% and 65%
U2OS; [3]
  Population Apoptotic (%): 87% and 100%
  Population Fragmented Nuclei (%): 8% and 21%
  Population Healthy Nuclei (%): 2% and 8%
  Population Hoechst High Intensity Objects (%): 6%
  Population Membrane Permeable-Phenotype (%): 100% and 42%
  Population Mitotic Cells (%): 12% and 0%
  Population Normal (%): 93%
  Population Pyknosed Nuclei (%): 89% and 70%
  Population Tubulin-Different-Phenotype (%): 100% and 94%
U2OS; [4]
  Population Apoptotic (%): 100% and 99%
  Population Healthy Nuclei (%): 4% and 10%
  Population Hoechst High Intensity Objects (%): 0%
  Population Membrane Permeable-Phenotype (%): 100% and 60%
  Population Mitochondria Different-Phenotype (%): 50% and 93%
  Population Mitotic Cells (%): 0%
  Population Normal (%): 100%
  Population Pyknosed Nuclei (%): 46% and 81%
  Population Tubulin-Different-Phenotype (%): 100% and 73%
